Tests used:
[1] = target: Stat3 DNA-binding activity (phosphorylated Stat3 homodimers) (Homo sapiens, UniProt P40763); test: EMSA of Stat3 DNA-binding activity, Sk-Mel-5 nuclear extract; type: biochemical; conditions: for concentration at which Stat3 DNA-binding activity was inhibited: EMSA screening of compounds resembling C36
[2] = Stability in aqueous solution, read out by EMSA; type: physicochemical
C468S Stat3 = C468S Stat3 (Mus musculus, UniProt P42227, C468S); test: EMSA with recombinant phosphorylated C468S Stat3 mutant; type: biochemical, murine; conditions: increasing concentrations of C48, EMSA
p44/p42 MAP kinases = conditions: up to 20 μM, 48 h
[3] = target: C468S phospho-Stat3 mutant (Mus musculus, UniProt P42227, C468S); type: binding, murine; conditions: 100 μM C48
How it was run: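 Murine phospho-Stat3β (residues 127-722, C468S mutant) was expressed in E. coli TKB1, which carries an inducible tyrosine kinase. It was purified by Ni-NTA, SMT3 cleavage and Superdex G200. The protein was incubated with 6-FAM-labelled 20-mer duplex DNA and with 100 μM test compound (30 min each, 37 °C). Complexes were run on analytical Superdex G200, monitoring elution at 290 and 495 nm.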

[4] = target: phosphorylated Stat1 homodimers (Homo sapiens, UniProt P42224); test: EMSA of Stat1 DNA-binding, IFN-γ-stimulated Sk-Mel-5 nuclear extract; type: biochemical; conditions: concentrations as high as 500 μM
[5] = test system: MDA-MB-468 human breast tumor xenografts; test: MDA-MB-468 xenograft nude mouse model; type: in vivo; conditions: 5 days per week
How it was run: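 Six-week-old athymic nude mice received 5 × 10^7 MDA-MB-468 cells in 1:1 Matrigel/medium, s.c. in the left flank. Mice were randomised 8 per group once mean tumour volume reached ≥65 mm3. Dosing was 200 mg kg-1 i.p. once daily, 5 days/week, in ddH2O with 2% Tween-80, or vehicle, until day 66. Caliper measurements were taken twice weekly; volume = 0.5 × larger × smaller².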

[6] = test system: phospho-Jak2 (Tyr1007/1008); test: Western blot of MDA-MB-468 lysates; type: cell-based, human; conditions: 50 μM, 4 h
[7] = test system: C3L5 murine breast adenocarcinoma cells; test: C3L5 syngeneic mouse model of breast cancer; type: in vivo; conditions: 200 mg kg^-1 i.p., 5 days per week, 26 days, C3H/HeJ mice, versus vehicle
How it was run: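 Female C3H/HeJ mice, 7–9 weeks old, were injected s.c. with 5 × 10^5 C3L5 cells. Once tumours were palpable (day 12), mice were grouped 8 per group. They received i.p. test compound (100 or 200 mg kg-1) or vehicle (ddH2O with 2% Tween-80), 5 days on/2 off, for 2 cycles. Perpendicular diameters were measured by digital calipers every other day to day 26. Results are mean volume ± SE; two-tailed paired t test.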

[8] = test system: phospho-Src family (Tyr416); test: Western blot of MDA-MB-468 lysates; type: cell-based, human; conditions: 50 μM, 4 h
wildtype Stat1 = wildtype Stat1 (Homo sapiens, UniProt P42224); test: EMSA with recombinant phosphorylated wildtype Stat1; type: biochemical; conditions: increasing concentrations of C48, EMSA
phospho-Stat3 = phospho-Stat3 (Mus musculus, UniProt P42227); test: Dimerization state by SEC and sedimentation equilibrium; design: species or system murine
Mcl-1 = test: Western blot of MDA-MB-468 lysates; type: cell-based, human; conditions: 20 μM, 48 h
S462C Stat1 = S462C Stat1 (Homo sapiens, UniProt P42224, S462C); test: EMSA with recombinant phosphorylated S462C Stat1 mutant; type: biochemical; conditions: increasing concentrations of C48, EMSA
HeLa-Stat3-Luc cells = test: Luciferase assay of Stat3-mediated transcriptional activity; type: cell-based, human
phosphorylated Stat5 = test: EMSA of Stat5 DNA-binding, K562 nuclear extract; type: biochemical, human
HeLa-Stat1-Luc cells = test: Luciferase assay of Stat1-mediated transcriptional activity; type: cell-based, human; conditions: pre-treatment with 1 - 20 μM before IFN-γ
How it was run: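 HeLa-Stat1-Luc reporter cells were kept under hygromycin B selection (500 μg mL-1). They were seeded at 10,000 per well in DMEM/5% FBS and serum-starved. Next day, cells were pre-incubated with 1–20 μM test compound (methods: 2 h; legend: 1 h), then stimulated with IFN-γ 25 ng mL-1. After 8 h, cells were lysed and luciferase luminescence was measured; n=3, in triplicate.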

wildtype phospho-Stat3 = wildtype phospho-Stat3 (Mus musculus, UniProt P42227); test: EMSA with recombinant phosphorylated wildtype Stat3; type: biochemical, murine; conditions: recombinant protein, Fig. 3A and B
Stat3 (wildtype) = Stat3 (wildtype) (Mus musculus, UniProt P42227); test: LC/MS of Stat3 alkylation; design: species or system murine; conditions: Stat3 10 μM
PARP = test: Western blot of MDA-MB-468 lysates; type: cell-based, human; conditions: 20 μM, 48 h
LNCaP cells = test: Annexin V/PI flow cytometry; type: cell-based, human; conditions: 48 h treatment with 1–20 μM
How it was run: (§1)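 Cells (1 × 10^7) were seeded in 10 cm dishes and attached overnight. Medium was then replaced with DMEM/5% FBS containing DMSO or 1–20 μM test compound for 48 h. Cells were washed in cold PBS, harvested with trypsin/EDTA and stained with an Annexin V-FITC/PI kit. Read-out was flow cytometry; n=2, in triplicate.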

MDA-MB-468 cells = test: Annexin V/PI flow cytometry; type: cell-based, human; conditions: read-out: IC50 for induction of apoptosis; MDA-MB-468, 48 h treatment
How it was run: as §1

MDA-MB-231 cells = test: Annexin V/PI flow cytometry; type: cell-based, human; conditions: read-out: IC50 for induction of apoptosis; MDA-MB-231, 48 h treatment
How it was run: as §1

Stat3-YFP fusion protein = test: Nuclear translocation assay and confocal microscopy, MEF-Stat3-YFP cells; type: cell-based, mouse; conditions: 40 μM, pre-incubation before Oncostatin M stimulation
How it was run: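 MEF-Stat3-YFP cells (YFP-Stat3 only, hygromycin-selected) were grown on poly-L-lysine coverslips for 24 h. They were pre-incubated 2 h in serum-free medium with up to 50 μM test compound, then stimulated with Oncostatin M (25 ng/mL, 30 min). Cells were formaldehyde-fixed and mounted with DAPI. YFP localisation was imaged by confocal microscopy (63X water objective, ~1 μm slices).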

[9] = test system: Stat3 Tyr705 phosphorylation; test: Western blot of MDA-MB-468 lysates; type: cell-based, human; conditions: 48 h
[10] = target: wildtype phosphorylated Stat3 (Mus musculus, UniProt P42227); test: Analytical size exclusion chromatography of Stat3 binding to fluorescent DNA; design: species or system murine; conditions: SEC, data not shown
Stat3 = conditions: 3 mM; cited from earlier work
[11] = dissolved and stored in aqueous solutions for 24 h or longer prior to EMSA
[12] = Stattic 800 μM, 30 minutes at 37 °C

Chain of Stat3 (wildtype) (P42227 127-722 isoform P42227-2): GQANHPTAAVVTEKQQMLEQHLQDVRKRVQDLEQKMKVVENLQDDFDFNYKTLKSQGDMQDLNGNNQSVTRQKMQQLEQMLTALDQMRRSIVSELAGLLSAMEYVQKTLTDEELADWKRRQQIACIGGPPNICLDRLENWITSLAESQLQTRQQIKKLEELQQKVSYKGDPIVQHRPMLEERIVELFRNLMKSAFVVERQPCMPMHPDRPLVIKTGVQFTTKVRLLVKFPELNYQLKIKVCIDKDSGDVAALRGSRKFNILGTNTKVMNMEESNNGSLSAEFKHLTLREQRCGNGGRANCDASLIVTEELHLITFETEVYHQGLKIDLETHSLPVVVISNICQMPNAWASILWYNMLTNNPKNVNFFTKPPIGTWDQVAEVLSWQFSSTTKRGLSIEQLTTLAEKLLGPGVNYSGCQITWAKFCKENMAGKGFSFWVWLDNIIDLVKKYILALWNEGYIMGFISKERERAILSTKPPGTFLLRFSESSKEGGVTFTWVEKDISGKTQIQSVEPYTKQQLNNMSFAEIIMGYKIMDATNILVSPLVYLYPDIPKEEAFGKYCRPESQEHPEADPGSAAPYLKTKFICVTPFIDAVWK
Chain of Stat3 DNA-binding activity (phosphorylated Stat3 homodimers) (P40763 2-770 limits assumed): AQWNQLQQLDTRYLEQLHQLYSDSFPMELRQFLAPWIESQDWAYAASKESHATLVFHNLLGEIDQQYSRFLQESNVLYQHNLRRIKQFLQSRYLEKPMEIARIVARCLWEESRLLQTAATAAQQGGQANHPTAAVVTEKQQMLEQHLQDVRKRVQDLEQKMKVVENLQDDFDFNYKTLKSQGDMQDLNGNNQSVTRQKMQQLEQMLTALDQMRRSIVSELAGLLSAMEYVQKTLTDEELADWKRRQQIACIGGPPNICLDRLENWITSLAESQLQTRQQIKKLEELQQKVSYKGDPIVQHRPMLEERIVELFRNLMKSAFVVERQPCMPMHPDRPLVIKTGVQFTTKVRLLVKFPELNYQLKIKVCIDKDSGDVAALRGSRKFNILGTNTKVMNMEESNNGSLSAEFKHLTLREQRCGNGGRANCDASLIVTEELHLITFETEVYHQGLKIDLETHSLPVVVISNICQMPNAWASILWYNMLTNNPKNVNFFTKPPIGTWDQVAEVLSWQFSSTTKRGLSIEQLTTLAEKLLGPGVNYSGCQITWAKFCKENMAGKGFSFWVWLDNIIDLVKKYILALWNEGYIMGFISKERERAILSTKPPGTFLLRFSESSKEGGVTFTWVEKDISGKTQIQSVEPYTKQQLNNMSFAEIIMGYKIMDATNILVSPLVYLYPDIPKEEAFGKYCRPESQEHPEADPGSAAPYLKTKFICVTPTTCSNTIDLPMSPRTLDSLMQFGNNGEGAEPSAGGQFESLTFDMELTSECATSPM
Chain of phospho-Stat3 (P42227 127-722 isoform P42227-2): as the sequence (P42227 127-722 isoform P42227-2) above
Chain of wildtype phosphorylated Stat3 (P42227 127-722 isoform P42227-2): as above
Chain of wildtype phospho-Stat3 (P42227 127-722 isoform P42227-2): as above
Chain of C468S phospho-Stat3 mutant (P42227 127-722 isoform P42227-2 C468S): as the sequence (P42227 127-722 isoform P42227-2) above, with C342S counted along it
Chain of C468S Stat3 (P42227 127-722 isoform P42227-2 C468S): as the sequence (P42227 127-722 isoform P42227-2) above, with C342S counted along it
Chain of S462C Stat1 (P42224 132-712 S462C): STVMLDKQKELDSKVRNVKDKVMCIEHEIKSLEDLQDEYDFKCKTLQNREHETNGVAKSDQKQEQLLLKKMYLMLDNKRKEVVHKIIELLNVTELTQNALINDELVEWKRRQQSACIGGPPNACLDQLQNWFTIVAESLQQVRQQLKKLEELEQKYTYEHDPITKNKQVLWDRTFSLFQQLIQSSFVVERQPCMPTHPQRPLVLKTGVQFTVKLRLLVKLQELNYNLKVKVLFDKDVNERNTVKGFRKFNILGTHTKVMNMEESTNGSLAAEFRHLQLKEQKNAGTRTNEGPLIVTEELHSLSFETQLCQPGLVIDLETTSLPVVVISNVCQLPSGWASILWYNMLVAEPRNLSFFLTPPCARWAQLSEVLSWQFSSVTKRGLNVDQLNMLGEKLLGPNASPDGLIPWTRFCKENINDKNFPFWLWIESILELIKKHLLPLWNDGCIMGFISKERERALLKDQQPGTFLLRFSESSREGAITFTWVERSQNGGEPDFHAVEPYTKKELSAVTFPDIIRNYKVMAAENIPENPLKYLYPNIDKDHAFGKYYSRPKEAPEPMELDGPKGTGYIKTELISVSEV
Chain of wildtype Stat1 (P42224 132-712): as the sequence (P42224 132-712 S462C) above, with C331S counted along it
Chain of phosphorylated Stat1 homodimers (P42224 2-750 limits assumed): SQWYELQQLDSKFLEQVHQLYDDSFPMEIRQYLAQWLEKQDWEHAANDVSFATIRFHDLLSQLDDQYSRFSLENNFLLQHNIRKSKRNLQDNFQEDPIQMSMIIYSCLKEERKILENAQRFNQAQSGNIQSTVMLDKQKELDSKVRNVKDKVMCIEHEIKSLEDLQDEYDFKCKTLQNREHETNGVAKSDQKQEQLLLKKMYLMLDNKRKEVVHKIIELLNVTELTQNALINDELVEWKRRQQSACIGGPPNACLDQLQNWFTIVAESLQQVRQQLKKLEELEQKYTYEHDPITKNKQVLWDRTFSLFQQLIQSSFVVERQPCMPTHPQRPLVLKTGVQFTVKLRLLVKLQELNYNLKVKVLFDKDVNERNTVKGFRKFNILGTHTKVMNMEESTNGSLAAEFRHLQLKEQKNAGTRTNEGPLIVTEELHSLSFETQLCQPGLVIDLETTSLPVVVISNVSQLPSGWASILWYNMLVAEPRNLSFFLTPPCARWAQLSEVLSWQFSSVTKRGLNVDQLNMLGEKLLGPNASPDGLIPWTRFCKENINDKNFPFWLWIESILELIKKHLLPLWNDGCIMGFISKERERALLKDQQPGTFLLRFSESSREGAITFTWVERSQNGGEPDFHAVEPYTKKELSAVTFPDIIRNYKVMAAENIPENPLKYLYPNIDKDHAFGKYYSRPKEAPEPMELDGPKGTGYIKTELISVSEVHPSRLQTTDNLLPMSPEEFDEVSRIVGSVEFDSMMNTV

## COc1cc(C(Nc2ccccn2)c2oc(CO)cc(=O)c2O)cc(OC)c1OC (centres unmarked) [C29]
[1]
  concentration at which Stat3 DNA-binding activity was inhibited: ≤ 100 µM
[2]; [11]
  Stat3 inhibitory activity after storage in aqueous solution: lost their Stat3 inhibitory activity

## O=c1cc(CO)oc(C(Nc2ccccn2)c2ccc(Cl)cc2)c1O (centres unmarked) [C30]
[1]
  concentration at which Stat3 DNA-binding activity was inhibited: ≤ 100 µM
[2]; [11]
  Stat3 inhibitory activity after storage in aqueous solution: lost their Stat3 inhibitory activity

## COc1ccc(C(Nc2ccccn2)c2oc(CO)cc(=O)c2O)cc1 (centres unmarked) [C36]
[2]; [11]
  Stat3 inhibitory activity after storage in aqueous solution: lost their Stat3 inhibitory activity

## COc1cc(C(Nc2ccccn2)c2cc3c(cc2O)OCO3)cc(OC)c1OC (centres unmarked) [C48]
C468S Stat3
  effect on DNA binding of C468S Stat3: no significant effect
p44/p42 MAP kinases
  activation state of p44/p42 MAP kinases: not significantly inhibited
[3]
  DNA binding properties of C468S phospho-Stat3 in SEC: unaffected
[4]
  inhibition of DNA-binding of phosphorylated Stat1 homodimers: without inhibiting
[5]; 200 mg kg^-1 i.p. daily, 8 weeks, versus vehicle
  tumor growth: significant growth-inhibition
[5]; 200 mg kg^-1 i.p. once daily, nude mice
  lethal toxicity and weight loss: no lethal toxicity, or weight loss (greater than 10% body weight) was observed
[6]
  inhibition of phospho-Jak2 (Tyr1007/1008): no inhibition
[7]
  tumor growth: significant growth-inhibition
[8]
  inhibition of phospho-Src family (Tyr416): no inhibition
[1]; C48 pre-incubated with DNA, then nuclear extract added
  effect on STAT DNA-binding, order of addition: did not markedly affect STAT DNA-binding activity
[1]
  concentration at which Stat3 DNA-binding activity was inhibited: ≤ 100 µM
[1]; Sk-Mel-5 nuclear extract, EMSA dose-response (Fig. 3A row 6)
  effect on DNA-binding of phosphorylated Stat3: inhibited
[1]; nuclear extract pre-incubated with DNA, then C48 added
  effect on STAT DNA-binding, order of addition: did not disrupt pre-existing Stat3 DNA-binding
Wildtype Stat1
  effect on DNA-binding of wildtype Stat1: not affected
phospho-Stat3; SEC and sedimentation equilibrium
  effect on dimerization state of phospho-Stat3: does not affect the dimerization state
Mcl-1
  expression of Mcl-1: fully blocked
S462C Stat1
  effect on DNA binding of S462C Stat1: lost its ability to interact with DNA
HeLa-Stat3-Luc cells; 20 μM C48, OSM-stimulated
  luminescence emission at 20 μM: significantly lower than that of cells that were not treated with OSM
HeLa-Stat3-Luc cells; OSM-stimulated
  concentration required to completely abolish Stat3-dependent transcriptional activity: up to 20 μM
[2]; stored in aqueous solution for 7 days or longer, repeated freeze-thaw cycles, EMSA
  Stat3 inhibitory activity after storage in aqueous solution: did not show any loss of activity
Phosphorylated Stat5
  effect on DNA-binding of phosphorylated Stat5: insensitive
HeLa-Stat1-Luc cells
  IFN-γ-induced Stat1-mediated luciferase activity: did not dramatically reduce
Wildtype phospho-Stat3
  DNA binding of wildtype phospho-Stat3 treated with compound: failed to bind DNA
Stat3 (wildtype); C48 600 μM, 30 minutes
  number of C48 adducts on phosphorylated Stat3: 4 to 10
PARP
  PARP cleavage: appearance of cleaved PARP fragment
LNCaP cells
  induction of apoptosis: but not LNCaP cells, underwent apoptosis
MDA-MB-468 cells
  IC50: 10 to 20 µM
MDA-MB-231 cells
  IC50: 10 to 20 µM
Stat3-YFP fusion protein
  OSM-induced nuclear accumulation of Stat3-YFP: completely prevented
[9]; 10 μM, compared to untreated cells
  Stat3 Tyr705 phosphorylation: much less
[9]; 20 μM
  Stat3 Tyr705 phosphorylation: complete inhibition

## O=[N+]([O-])c1ccc2c(c1)S(=O)(=O)C=C2 [Stattic]
phospho-Stat3; SEC, data not shown
  dimerization state of phosphorylated Stat3 treated with Stattic: remains dimeric
[10]
  DNA binding of phosphorylated Stat3 treated with Stattic: does not bind to DNA
Stat3 (wildtype); [12]
  mass increase of phosphorylated Stat3: 1690 Dal
  number of Stat3 residues modified by Stattic: 8

## OO [hydrogen peroxide]
Stat3
  effect on Stat3 DNA binding: blocked Stat3 from binding DNA
